Values joined by “and” are separate entries in the source; they are usually repeats but may differ in a detail not shown here. Equal values may be shown once.
System: HEK-293T
Assay: Multiplex assay against HEK293T;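 as to Population Tubulin-Different-Phenotype (%): share of the cells with healthy nuclei that show this phenotype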
Format: toxicity, cell-based
Conditions: human
Outline: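 Cells stained live at seeding with Hoechst33342, BioTracker Green Microtubule Cytoskeleton Dye, MitoTracker Red and Annexin V Alexa Fluor 680 were imaged on a CQ1 microscope at 37°C and 5% CO2 after compound addition. Their classification by CellPathfinder machine-learning gating ran from Hoechst high-intensity objects versus normal cells, to healthy, pyknosed or fragmented nuclei among normal cells, to mitotic or apoptotic among pyknosed cells. Tubulin, mitochondrial-mass and membrane-permeability phenotypes are per cents of healthy-nucleus cells.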

[1] = 12 h, 1 µM, compound concentration 1 uM, replicate 1
[2] = 12 h, 1 µM, compound concentration 1 uM, replicate 2
[3] = 12 h, 10 µM, compound concentration 10 uM, replicate 1
[4] = 12 h, 10 µM, compound concentration 10 uM, replicate 2
[5] = 24 h, 1 µM, compound concentration 1 uM, replicate 1
[6] = 24 h, 1 µM, compound concentration 1 uM, replicate 2
[7] = 24 h, 10 µM, compound concentration 10 uM, replicate 1
[8] = 24 h, 10 µM, compound concentration 10 uM, replicate 2
[9] = 48 h, 1 µM, compound concentration 1 uM, replicate 1
[10] = 48 h, 1 µM, compound concentration 1 uM, replicate 2
[11] = 48 h, 10 µM, compound concentration 10 uM, replicate 1
[12] = 48 h, 10 µM, compound concentration 10 uM, replicate 2

In the case of CN1CCN(Cc2ccc(Nc3ncc(Cl)c(Nc4ccccc4S(=O)(=O)N(C)C)n3)cc2)CC1 [DUBERMATINIB], the “Population Apoptotic (%)” value [1] is reported as 48%, the “Population Fragmented Nuclei (%)” value [1] is reported as 14% and the “Population Healthy Nuclei (%)” value [1] is reported as 42%. For the same compound, the “Population Hoechst High Intensity Objects (%)” value [1] was 12%, the “Population Membrane Permeable-Phenotype (%)” value [1] was 0% and the “Population Mitochondria Different-Phenotype (%)” value [1] was 72%. For the same compound, the “Population Mitotic Cells (%)” value [1] was 51%, the “Population Normal (%)” value [1] was 87% and the “Population Pyknosed Nuclei (%)” value [1] was 42%. For the same compound, the “Population Tubulin-Different-Phenotype (%)” value [1] was 35%, the “Total Cell Count” value [1] was 297 and the “Population Apoptotic (%)” value [2] was 13%. For the same compound, the “Population Fragmented Nuclei (%)” value [2] was 8%, the “Population Healthy Nuclei (%)” value [2] was 55% and the “Population Hoechst High Intensity Objects (%)” value [2] was 2%. The “Population Membrane Permeable-Phenotype (%)” value [2] was 5%, the “Population Mitochondria Different-Phenotype (%)” value [2] was 14% and the “Population Mitotic Cells (%)” value [2] was 86%. The “Population Normal (%)” value [2] was 97%, the “Population Pyknosed Nuclei (%)” value [2] was 35% and the “Population Tubulin-Different-Phenotype (%)” value [2] was 14%. The “Total Cell Count” value [2] was 174, the “Population Apoptotic (%)” value [3] was 62% and the “Population Fragmented Nuclei (%)” value [3] was 11%. The “Population Healthy Nuclei (%)” value [3] was 40%, the “Population Hoechst High Intensity Objects (%)” value [3] was 18% and the “Population Membrane Permeable-Phenotype (%)” value [3] was 1%. The “Population Mitochondria Different-Phenotype (%)” value [3] was 96%, the “Population Mitotic Cells (%)” value [3] was 38% and the “Population Normal (%)” value [3] was 81%. For the same compound, the “Population Pyknosed Nuclei (%)” value [3] was 47%, the “Population Tubulin-Different-Phenotype (%)” value [3] was 88% and the “Total Cell Count” value [3] was 258. For the same compound, the “Population Apoptotic (%)” value [4] was 16%, the “Population Fragmented Nuclei (%)” value [4] was 14% and the “Population Healthy Nuclei (%)” value [4] was 59%. The “Population Hoechst High Intensity Objects (%)” value [4] was 4%, the “Population Membrane Permeable-Phenotype (%)” value [4] was 2% and the “Population Mitochondria Different-Phenotype (%)” value [4] was 32%. The “Population Mitotic Cells (%)” value [4] was 83%, the “Population Normal (%)” value [4] was 95% and the “Population Pyknosed Nuclei (%)” value [4] was 26%. The “Population Tubulin-Different-Phenotype (%)” value [4] was 33%, the “Total Cell Count” value [4] was 214 and the “Population Apoptotic (%)” value [5] was 53%. The “Population Fragmented Nuclei (%)” value [5] was 15%, the “Population Healthy Nuclei (%)” value [5] was 45% and the “Population Hoechst High Intensity Objects (%)” value [5] was 10%. For the same compound, the “Population Membrane Permeable-Phenotype (%)” value [5] was 0%, the “Population Mitochondria Different-Phenotype (%)” value [5] was 59% and the “Population Mitotic Cells (%)” value [5] was 46%. The “Population Normal (%)” value [5] was 89%, the “Population Pyknosed Nuclei (%)” value [5] was 39% and the “Population Tubulin-Different-Phenotype (%)” value [5] was 31%. The “Total Cell Count” value [5] was 290, the “Population Apoptotic (%)” value [6] was 27% and the “Population Fragmented Nuclei (%)” value [6] was 19%. The “Population Healthy Nuclei (%)” value [6] was 69%, the “Population Hoechst High Intensity Objects (%)” value [6] was 3% and the “Population Membrane Permeable-Phenotype (%)” value [6] was 16%. For the same compound, the “Population Mitochondria Different-Phenotype (%)” value [6] was 5%, the “Population Mitotic Cells (%)” value [6] was 72% and the “Population Normal (%)” value [6] was 96%. The “Population Pyknosed Nuclei (%)” value [6] was 11%, the “Population Tubulin-Different-Phenotype (%)” value [6] was 17% and the “Total Cell Count” value [6] was 206. The “Population Apoptotic (%)” value [7] was 69%, the “Population Fragmented Nuclei (%)” value [7] was 15% and the “Population Healthy Nuclei (%)” value [7] was 33%. The “Population Hoechst High Intensity Objects (%)” value [7] was 18%, the “Population Mitochondria Different-Phenotype (%)” value [7] was 88% and the “Population Mitotic Cells (%)” value [7] was 30%. The “Population Normal (%)” value [7] was 81%, the “Population Pyknosed Nuclei (%)” value [7] was 50% and the “Population Tubulin-Different-Phenotype (%)” value [7] was 80%. For the same compound, the “Total Cell Count” value [7] was 270, the “Population Apoptotic (%)” value [8] was 28% and the “Population Fragmented Nuclei (%)” value [8] was 19%. The “Population Healthy Nuclei (%)” value [8] was 42%, the “Population Hoechst High Intensity Objects (%)” value [8] was 6% and the “Population Membrane Permeable-Phenotype (%)” value [8] was 1%. The “Population Mitochondria Different-Phenotype (%)” value [8] was 21%, the “Population Mitotic Cells (%)” value [8] was 71% and the “Population Normal (%)” value [8] was 93%. For the same compound, the “Population Pyknosed Nuclei (%)” value [8] was 38%, the “Population Tubulin-Different-Phenotype (%)” value [8] was 25% and the “Total Cell Count” value [8] was 222. The “Population Apoptotic (%)” value [9] was 60%, the “Population Fragmented Nuclei (%)” value [9] was 26% and the “Population Healthy Nuclei (%)” value [9] was 51%. The “Population Hoechst High Intensity Objects (%)” value [9] was 10%, the “Population Membrane Permeable-Phenotype (%)” value [9] was 4% and the “Population Mitochondria Different-Phenotype (%)” value [9] was 26%. For the same compound, the “Population Mitotic Cells (%)” value [9] was 39%, the “Population Normal (%)” value [9] was 89% and the “Population Pyknosed Nuclei (%)” value [9] was 22%. The “Population Tubulin-Different-Phenotype (%)” value [9] was 24%, the “Total Cell Count” value [9] was 316 and the “Population Apoptotic (%)” value [10] was 38%. For the same compound, the “Population Fragmented Nuclei (%)” value [10] was 21%, the “Population Healthy Nuclei (%)” value [10] was 73% and the “Population Hoechst High Intensity Objects (%)” value [10] was 6%. The “Population Membrane Permeable-Phenotype (%)” value [10] was 20%, the “Population Mitochondria Different-Phenotype (%)” value [10] was 1% and the “Population Mitotic Cells (%)” value [10] was 61%. For the same compound, the “Population Normal (%)” value [10] was 93%, the “Population Pyknosed Nuclei (%)” value [10] was 5% and the “Population Tubulin-Different-Phenotype (%)” value [10] was 17%. The “Total Cell Count” value [10] was 259, the “Population Apoptotic (%)” value [11] was 65% and the “Population Healthy Nuclei (%)” value [11] was 24%. The “Population Hoechst High Intensity Objects (%)” value [11] was 15%, the “Population Membrane Permeable-Phenotype (%)” value [11] was 0% and the “Population Mitochondria Different-Phenotype (%)” value [11] was 83%. The “Population Mitotic Cells (%)” value [11] was 34%, the “Population Normal (%)” value [11] was 84% and the “Population Pyknosed Nuclei (%)” value [11] was 58%. The “Population Tubulin-Different-Phenotype (%)” value [11] was 70%, the “Total Cell Count” value [11] was 267 and the “Population Apoptotic (%)” value [12] was 29%. The “Population Fragmented Nuclei (%)” value [12] was 17%, the “Population Healthy Nuclei (%)” value [12] was 36% and the “Population Hoechst High Intensity Objects (%)” value [12] was 6%. For the same compound, the “Population Membrane Permeable-Phenotype (%)” value [12] was 2%, the “Population Mitochondria Different-Phenotype (%)” value [12] was 32% and the “Population Mitotic Cells (%)” value [12] was 70%. For the same compound, the “Population Normal (%)” value [12] was 93%, the “Population Pyknosed Nuclei (%)” value [12] was 46% and the “Population Tubulin-Different-Phenotype (%)” value [12] was 35%. The “Total Cell Count” value [12] was 210.

C#Cc1cccc(Nc2ncnc3cc(OCCOC)c(OCCOC)cc23)c1 [ERLOTINIB] was tested, and the “Population Apoptotic (%)” value [3] was 61% and 22% and 23%, the “Population Fragmented Nuclei (%)” value [3] was 11% and 22% and 20% and the “Population Healthy Nuclei (%)” value [3] was 23% and 55% and 63%. For the same compound, the “Population Hoechst High Intensity Objects (%)” value [3] was 14% and 12%, the “Population Membrane Permeable-Phenotype (%)” value [3] was 8% and 18% and 7% and the “Population Mitotic Cells (%)” value [3] was 38% and 77% and 76%. For the same compound, the “Population Normal (%)” value [3] was 85% and 87%, the “Total Cell Count” value [3] was 229 and 602 and 657 and the “Population Fragmented Nuclei (%)” value [4] was 12% and 6% and 7%. For the same compound, the “Population Hoechst High Intensity Objects (%)” value [4] was 5% and 2%, the “Population Mitotic Cells (%)” value [4] was 49% and 88% and 94% and the “Population Normal (%)” value [4] was 94% and 97%. The “Population Fragmented Nuclei (%)” value [7] was 10% and 13% and 15%, the “Population Healthy Nuclei (%)” value [7] was 31% and 68% and 74% and the “Population Hoechst High Intensity Objects (%)” value [7] was 16% and 12% and 8%. The “Population Mitotic Cells (%)” value [7] was 29% and 68% and 78%, the “Population Normal (%)” value [7] was 83% and 87% and 91% and the “Total Cell Count” value [7] was 250 and 573 and 727. The “Population Healthy Nuclei (%)” value [8] was 38% and 82% and 70%, the “Population Hoechst High Intensity Objects (%)” value [8] was 2% and 3% and the “Population Normal (%)” value [8] was 97% and 96%. For the same compound, the “Population Apoptotic (%)” value [11] was 64%, the “Population Fragmented Nuclei (%)” value [11] was 20% and the “Population Healthy Nuclei (%)” value [11] was 22%. For the same compound, the “Population Hoechst High Intensity Objects (%)” value [11] was 20%, the “Population Membrane Permeable-Phenotype (%)” value [11] was 2% and the “Population Mitochondria Different-Phenotype (%)” value [11] was 88%. The “Population Mitotic Cells (%)” value [11] was 35%, the “Population Normal (%)” value [11] was 79% and the “Population Pyknosed Nuclei (%)” value [11] was 57%. The “Population Tubulin-Different-Phenotype (%)” value [11] was 91%, the “Total Cell Count” value [11] was 254 and the “Population Apoptotic (%)” value [12] was 45%. The “Population Fragmented Nuclei (%)” value [12] was 4%, the “Population Healthy Nuclei (%)” value [12] was 56% and the “Population Hoechst High Intensity Objects (%)” value [12] was 5%. The “Population Membrane Permeable-Phenotype (%)” value [12] was 5%, the “Population Mitochondria Different-Phenotype (%)” value [12] was 81% and the “Population Mitotic Cells (%)” value [12] was 54%. For the same compound, the “Population Normal (%)” value [12] was 94%, the “Population Pyknosed Nuclei (%)” value [12] was 38% and the “Population Tubulin-Different-Phenotype (%)” value [12] was 97%. For the same compound, the “Total Cell Count” value [12] was 197.

— ChEMBL document CHEMBL4689842, “EUbOPEN Chemogenomics Library wave 1” (2021)
